This is an account of results in ChEMBL document CHEMBL1145044, “Novel cationic transport agents for oligonucleotide delivery into primary leukemic cells” (J Med Chem, 2003).

A short description of series [1]: Cytotoxicity for relative cell viability compared to untreated control in Primary leukemic cells(PLC) by MTT assay. The format is functional, cell-based, Gallus gallus. A digest of the protocol:
(§1)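 MTT reduction by cells exposed to transport agent alone, expressed relative to untreated control cells (100%). The value reported is the agent concentration at which relative viability falls to 50%.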
For orientation: Formazan colour is commonly taken as a measure of viable cells.

A short description of series [2]: Cytotoxicity for relative cell viability compared to untreated control in CEF cells by MTT assay. The class given is functional, cell-based, Gallus gallus.
Series [3] can be described thus: Relative uptake of ODN in Primary leukemic cells(PLC) incubated with 0.25 uMol/L of P32-labeled v-myb antisense ODN for 2 hr at a concentration of 2.5 uMol/L. The class given is functional, Gallus gallus. A digest of the protocol:
(§2)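 Cells were seeded at 1 × 10^6 per well in medium with 10% serum one day ahead. 0.25 µM ³²P-end-labeled v-myb antisense ODN was complexed with agent (final 2.5 µM) in serum-free medium for 30 min at room temperature. Cells were then exposed for 2 h at 37 °C or 41 °C depending on cell type. Membrane-bound ODN was stripped by acid-salt elution. Cells were lysed in proteinase K buffer and counted by liquid scintillation. Uptake is relative to free ODN, mean of ≥3 independent experiments.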

Series [4] is described as follows: Cytotoxicity for relative cell viability compared to untreated control in BM2 cells by MTT assay. The class given is functional, cell-based, Gallus gallus. A digest of the protocol:
as §1

Series [5] is described as follows: Relative uptake of ODN in BM2 cells incubated with 0.25 uMol/L of P32-labeled v-myb antisense ODN for 2 hr at a concentration of 2.5 uMol/L. The class given is functional, Gallus gallus. A digest of the protocol: as §2
Series [6] is described as follows: Apparent association constant was determined. The format is ADME.

Each structure is given as a SMILES string.

As for `CCC1=C(C)C2=N/C1=C\c1[nH]c(c(CCC(=O)NCCc3c[nH]cn3)c1C)/C=c1\[nH]/c(c(CC)c1CC)=C\c1[nH]c(c(C)c1CCC(=O)NCCc1c[nH]cn1)/C=C1\N=C(C2)C(C)=C1CC`, the IC50 in series [1] and in series [2] was 8.5 uM l-1 throughout. The “Relative ODN uptake” value in series [3] came to 2.1.

For `C[N+](C)(C)Cc1ccc(-c2c3nc(c(-c4ccc(C[N+](C)(C)C)cc4)c4ccc([nH]4)c(-c4ccc(C[N+](C)(C)C)cc4)c4ccc([nH]4)c(-c4ccc(C[N+](C)(C)C)cc4)c4nc2C=C4)C=C3)cc1.[Cl-].[Cl-].[Cl-].[Cl-]`, the IC50 in series [4] came to 10 uM l-1; in series [1], 12 uM l-1; in series [2], 10 uM l-1. The “Relative ODN uptake” value was found to be 2.5 in series [5] and 4.2 in series [3].

`Cc1ccc(-c2c3nc(c(-c4ccc(C[N+](C)(C)C)cc4)c4ccc([nH]4)c(-c4ccc(C)cc4)c4ccc([nH]4)c(-c4ccc(C[N+](C)(C)C)cc4)c4nc2C=C4)C=C3)cc1.[Cl-].[Cl-]`: in series [6], the K ass stood at 2.2e+06 M⁻¹. Besides, the IC50 in series [4], in series [1] and in series [2] was over 20 uM l-1 each time. Besides, the “Relative ODN uptake” value is recorded as 16.7 in series [5] and 67.5 in series [3].

Take `I.I.I.I.O=C(NCCNC1=NCCCN1)c1ccc(-c2c3nc(c(-c4ccc(C(=O)NCCNC5=NCCCN5)cc4)c4ccc([nH]4)c(-c4ccc(C(=O)NCCNC5=NCCCN5)cc4)c4ccc([nH]4)c(-c4ccc(C(=O)NCCNC5=NCCCN5)cc4)c4nc2C=C4)C=C3)cc1`: in series [6], the K ass was found to be 268000 M⁻¹. The IC50 in series [4], in series [1] and in series [2] was over 20 uM l-1 throughout. The “Relative ODN uptake” value in series [5] was 10.8; in series [3], 43.2.

In the case of `CCC1=C(C)C2=N/C1=C\c1[nH]c(c(CCC(=O)N(C)CC(O)C(O)C(O)C(O)CO)c1C)/C=c1\[nH]/c(c(CC)c1CC)=C\c1[nH]c(c(C)c1CCC(=O)N(C)CC(O)C(O)C(O)C(O)CO)/C=C1\N=C(C2)C(C)=C1CC` (configuration not stated), the IC50 in series [4] is given as 10 uM l-1; in series [1], 4.2 uM l-1; in series [2] it was 10 uM l-1. Moreover, the “Relative ODN uptake” value in series [3] is 9.1.

Turning to `C[n+]1ccc(-c2c3nc(c(-c4cc[n+](C)cc4)c4ccc([nH]4)c(-c4cc[n+](C)cc4)c4ccc([nH]4)c(-c4cc[n+](C)cc4)c4nc2C=C4)C=C3)cc1` [TMPYP4], the IC50 in series [1] is over 20 uM l-1; in series [2], 15 uM l-1. In addition, the results for the “Relative ODN uptake” value in series [5] and in series [3] were 3.8 and 1.2, respectively.

Consider `CCC1=C(C)C2=N/C1=C\c1[nH]c(c(CCC(=O)NCCOCCOCCN)c1C)/C=c1\[nH]/c(c(CC)c1CC)=C\c1[nH]c(c(C)c1CCC(=O)NCCOCCOCCN)/C=C1\N=C(C2)C(C)=C1CC`, for which the values for the IC50 in series [1] and in series [2] were 14 uM l-1 and 10 uM l-1, respectively. Moreover, the “Relative ODN uptake” value in series [3] is listed as 4.4.

Turning to `Cl.Cl.Cl.Cl.O=C(NCC1CCN2CCC(CO)N=C2N1)c1ccc(-c2c3nc(c(-c4ccc(C(=O)NCC5CCN6CCC(CO)N=C6N5)cc4)c4ccc([nH]4)c(-c4ccc(C(=O)NCC5CCN6CCC(CO)N=C6N5)cc4)c4ccc([nH]4)c(-c4ccc(C(=O)NCC5CCN6CCC(CO)N=C6N5)cc4)c4nc2C=C4)C=C3)cc1` (configuration not stated), the IC50 in series [4] is on record as 15 uM l-1; in series [1] it was over 20 uM l-1; in series [2], 15 uM l-1. In series [3], the “Relative ODN uptake” value came to 13.4.

Regarding `I.NCCNC1=NCCCN1`, the IC50 in series [1] is given as over 20 uM l-1; in series [2], 20 uM l-1. In addition, the “Relative ODN uptake” value in series [5] was determined as 5.1; in series [3], 3.2.

In the case of `Br.OC[C@@H]1CCN2CC[C@@H](CO)NC2N1`, the IC50 in series [1] came out at 8.5 uM l-1. For the same compound, the results for the “Relative ODN uptake” value in series [5] and in series [3] were 2.5 and 0.77, respectively.

With `CCc1c(C(=O)NC(=N)N)[nH]c(Cc2[nH]c(C(=O)NC(=N)N)c(CC)c2C)c1C.Cl.Cl`, the IC50 is given as over 10 uM l-1 in series [4], over 20 uM l-1 in series [1] and 15 uM l-1 in series [2]. Further, the “Relative ODN uptake” value in series [5] is recorded as 1.3; in series [3], 1.8.
